# CHOP inh: CHOP inhibition in unfolded protein response. 220,000 compounds, 3.8% hits. CHO-K1 CHOP-promoter luciferase, tunicamycin-induced, 15-18 h. inhibition, % at 10 µM. AID 2732;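 active = compounds that reduced the stress-induced luciferase reporter signal by more than about 70% of percent inhibition, limit read from the data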
# XBP1 UPR activ: adaptive UPR (XBP1) activation; AID 463104; activation, % at 20 µM; CHO-XBP1 luciferase reporter, IRE1-XBP1 UPR activation, luminescence; percent of tunicamycin response, DMSO as zero; 330,000 compounds, 0.33% hits;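 active = versus positive control, 20 µM dose yields 30% or more activation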
#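 Material – CHO cell line with stable XBP1 luciferase reporter · Buffer or medium – F12 plus 10% FBS · Compound – single point, 20 µM final compound, 1% DMSO · Schedule – 16-18 h cell attachment at 37 °C, then 6 h compound exposure · Signal – Steady-Glo luminescence read · Benchmarks – high control tunicamycin 10 µg/mL final, low control DMSO vehicle only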
# Jurkat NFkB inh: lowers PMA/ionomycin-induced NF-kB signal in Jurkat cells; PMA/ionomycin-induced NF-kB luciferase reporter, luminescence; inhibition, % at 4 µM; 330,000 compounds, 0.53% hits; in the data active = inhibition above about 50%
# CHOP UPR activ: apoptotic UPR (CHOP) activation. CHO-CHOP luciferase reporter, luminescence; percent of tunicamycin response over DMSO baseline. activation, % at 10 µM. 330,000 compounds, 0.34% hits. AID 449763;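 active = at 10 µM dose, activation of 40% or more, normalized to positive control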
#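 Dosing – one dose, 10 µM in 0.5% DMSO · System – CHO-CHOP cells, stable luciferase reporter of PERK-eIF2a-CHOP signalling · Input – 500 cells/well · Control set – tunicamycin 10 µg/mL final as positive, DMSO-only wells as negative · Timing – 6 h compound treatment, 37 °C · Measure – % activation vs tunicamycin · Technique – luminescence read with Steady-Glo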
# 697 NFkB inh: lowers PMA/ionomycin-induced NF-kB signal in 697 B cells. inhibition, % at 4 µM. 697 B-cell NF-kB luciferase reporter, 16 h. AID 435022. 330,000 compounds, 0.33% hits; in the data active = inhibition above about 35%
# Numbers stand for hits; i = inactive; nt = no result given. The entries come from a sample that favours hits as a whole.
SMILES,CHOP inh,XBP1 UPR activ,Jurkat NFkB inh,CHOP UPR activ,697 NFkB inh
COc1ccc(Cl)cc1NC(=O)CN(C)Cc1cccs1,nt,i,i,i,i
Cc1ccc(-n2nnnc2SCC(=O)NCC2CCCO2)cc1C (configuration not stated),nt,i,i,i,i
Cc1ccc(-c2noc(CSc3nnc(Cc4ccccc4)n3-c3ccc(Cl)cc3)n2)cc1,81,i,i,i,i
Nc1cccc(Nc2ccccc2)c1,i,i,i,i,i
CC(=O)OCC(OC(C)=O)C(OC(C)=O)C(OC(C)=O)C(=O)Nc1cccc(C)c1 (configuration not stated),i,i,i,i,i
Cc1cccc(C)c1OC(=O)CSc1nnc(-c2ccccc2O)o1,92,i,i,i,i
CCOc1ccc(-c2[nH]ncc2Oc2ccccc2OCC)c(O)c1,80.0,i,i,i,i
CC(=O)OCc1c(C(F)(F)F)nn(C)c1Oc1cccc(C(F)(F)F)c1,75.4,i,i,i,i
CC(C)Nc1ncnc2ccc(Br)cc12,78.6,i,i,i,i
CCCCCc1cc(=O)oc2c(C(CCN3CCCC(C)C3)c3ccc(OC)cc3)c(OC)cc(OC)c12 (configuration not stated),71.3,i,i,i,i
Cc1ccc(/C=C/c2nnc(-c3cccc(C)c3)o2)cc1,i,i,i,i,i
CC(C)(C)c1ccccc1NC(=O)c1ccc2c(c1)SC1=NS(=O)(=O)CCN12,i,i,i,i,i
CCCCSc1nc(C)cc(SCC(=O)N/N=C/c2cccc(OC)c2O)n1,74.6,i,i,i,i
COc1cccc(S(=O)(=O)NCc2ccc(C(=O)Nc3cccc(Cl)c3)cc2)c1,71,i,i,i,i
O=C(O)c1ccc(NC2=C/C(=N/S(=O)(=O)c3ccccc3)c3ccccc3C2=O)cc1,103,i,i,i,i
Oc1ccc(C(c2nnnn2C2CCCC2)N2CCc3ccccc3C2)cc1 (configuration not stated),88.1,i,i,i,i
CC1(C)CC2CC(C)(CN2C(=O)COc2cccc3ccccc23)C1 (configuration not stated),91,i,i,i,i
COc1ccccc1Cn1c(=O)c2ccccc2n2c(SCc3csc(C)n3)nnc12,i,i,i,i,i
COc1cc2c(cc1OC)CN(C(=O)c1ccc3[nH]c(C)c(C)c3c1)CC2,nt,i,i,i,i
CCOC(=O)c1c(C)[nH]c(C(=O)OCc2ccc(F)cc2)c1C,nt,i,i,i,i
Fc1ccc(-c2cc(C(F)(F)F)nc(NCc3cccs3)n2)cc1,72,i,i,i,i
N#Cc1c(-c2ccc(F)cc2)cc(-c2cccnc2)nc1N,88,i,i,i,i
CN(C)c1ccc(/C=C/c2ccc3ccccc3n2)cc1,77.8,nt,nt,nt,nt
Cc1ccc(C(=O)Nc2ccc(C(=O)N3CCCCC3)cc2)o1,nt,i,i,i,i
Cc1ccc(S(=O)c2snnc2C)cc1 (configuration not stated),nt,i,i,i,i
SMILES,CHOP inh,XBP1 UPR activ,Jurkat NFkB inh,CHOP UPR activ,697 NFkB inh
O=c1c2c([nH]n1-c1ccccc1)CCSC2,nt,i,i,i,i
CC(C)C[C@H](NC(=O)N1CCn2c1nc1ccccc12)C(=O)N[C@@H](Cc1ccccc1)C(=O)O,nt,i,i,i,i
O=C(c1cccs1)N1CCN(CCCc2ccccc2)CC1,75,i,i,i,i
NC(=O)c1cc(-c2ccccc2)nc(N2CCOCC2)n1,i,i,i,i,i
O=C(CSc1nc(-c2ccc(F)cc2)nc2c1Cc1ccccc1O2)Nc1ccc(C(=O)O)cc1,i,nt,nt,nt,nt
CCOCCCNCc1ccc(OCCC(C)C)c(OC)c1,i,i,i,i,i
Cc1ccccc1NS(=O)(=O)c1nnc(NC(=O)CC(C)C)s1,nt,i,i,i,i
CCCCCc1cc(=O)oc2c(C(CCN3CCCC3)c3ccc(N(C)C)cc3)c(OC)cc(OC)c12 (configuration not stated),i,i,i,i,i
COC(=O)c1c(C)n(-c2ccc(OC)cc2)c2ccc(O)cc12,74,i,i,i,i
Cc1ccc(C(=O)Oc2cccc(-n3cnnn3)c2)cc1,i,i,i,i,i
CC(=O)c1sc(NC(=O)COc2ccc(C(C)C)c(C)c2)nc1C,77.4,i,i,i,i
CCOc1ccc2oc(C(=O)OCC(=O)NC(=O)NC3CCCC3)c(C)c2c1,72.6,i,i,i,i
CSc1nnc(CSCc2ccc(Cl)cc2Cl)n1-c1ccccc1,79.3,i,i,i,i
CCOc1ccccc1NC(=O)C(=O)/C=C(\O)c1cc(OC)ccc1OC,95,i,i,i,i
CCOc1ccc(S(=O)(=O)n2cnc(C)c2)cc1,nt,i,i,i,i
CCCN1CCC(NC(=O)C2CCCCC2C(=O)O)CC1 (configuration not stated),nt,i,i,i,i
Nc1ccc(OC(=O)Nc2ccc(O)cc2)cc1,81.5,i,i,i,i
Nc1c(N(CCC2=CCCCC2)C(=O)c2ccccc2F)c(=O)[nH]c(=O)n1Cc1ccccc1,nt,i,i,i,i
O=C(C1CCN(S(=O)(=O)c2ccccc2)CC1)N1CCCCCC1,nt,i,i,i,i
CC(=O)/C(N=Nc1cccc(C(F)(F)F)c1)=C(\C)O,i,i,i,i,i
O=C(CCC1CCN(C(=O)c2cc(C(F)(F)F)ccc2Cl)CC1)NC1CC1,nt,i,i,i,i
CCOc1cc(/C=C(\C#N)C(=O)Nc2ccccn2)ccc1O,nt,i,i,i,i
CCOc1ccc(N=C2SC(C(=O)Nc3ccccc3C#N)C(N)=C2C(=O)Nc2ccc(Cl)cc2)cc1 (configuration not stated),75.7,i,i,i,i
CCOC(=O)C1=C(N)OC2=C(C(=O)CC(C)(C)C2)C1C1CCCCC1 (configuration not stated),96,i,i,i,i
Cn1c(N)c(C(=O)Nc2ccccc2F)sc1=S,i,i,i,i,i
CCOC(=O)c1sc(NC(=O)c2ccc(S(=O)(=O)N3CCCCC3)cc2)nc1-c1ccccc1,84,i,i,i,i
CC1CCCC(NC(=S)NC(=O)c2ccccc2Br)C1C (configuration not stated),88.7,i,i,i,i
COc1ccc(-c2noc(CSc3nnc(Cc4ccccc4)n3-c3ccc(Cl)cc3)n2)cc1,i,i,i,i,i
Cc1ccc(C(C)C)c(OCC(O)CNC2CCCC2)c1 (configuration not stated),nt,i,i,i,i
